≈ marks a conversion by molar mass, not a printed value.
Assays:
[1] = tested on: Trypanosoma brucei brucei; assay: Antimicrobial activity against bloodstream form of Trypanosoma brucei brucei 427 at 10 uM after 48 hrs by alamar blue assay; type: functional; conditions: Trypanosoma brucei, 427, 48 h
[2] = tested on: Trypanosoma brucei brucei; assay: Antimicrobial activity against bloodstream form of Trypanosoma brucei brucei 427 after 48 hrs by alamar blue assay; type: functional, organism-based; conditions: Trypanosoma brucei, 427, 48 h
[3] = Selectivity index, ratio of IC50 for HEK293 cells to IC50 for Trypanosoma brucei brucei 427; type: toxicity, cell-based; conditions: human, read-out: Ratio IC50
[4] = Plasma protein binding in human […] by chromatographic method; type: ADME, cell-free; conditions: read-out: PPB (converted)
How it was run: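 Human plasma protein binding was estimated by a chromatographic method.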

[5] = Partition coefficient, log D of the compound at pH 7.4 by HPLC method; type: physicochemical; conditions: octanol/water
How it was run: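 Distribution coefficient at pH 7.4 was measured chromatographically.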

[6] = Kinetic solubility of the compound at 10 mg/ml at pH 6.5 by nephelometry; type: physicochemical; conditions: buffer, read-out: Kinetic_solubility
How it was run: (§1)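 Kinetic solubility was read by nephelometry at pH 2 and pH 6.5 and reported as μg/mL ranges.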

[7] = Kinetic solubility of the compound at 10 mg/ml at pH 2 by nephelometry; type: physicochemical; conditions: buffer, read-out: Kinetic_solubility; how it was run: as §1
[8] = tested on: Trypanosoma brucei rhodesiense; assay: Antimicrobial activity against bloodstream form of Trypanosoma brucei rhodesiense STIB 900 after 70 hrs by alamar blue assay; type: functional, organism-based; conditions: STIB 900, 70 h
How it was run: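 Trypanosoma brucei rhodesiense STIB 900 bloodstream-form trypomastigotes, with melarsoprol as reference drug.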

Trypanosoma cruzi = assay: Antimicrobial activity against amastigote form of Trypanosoma cruzi Tulahuen C2C4 infected in rat L6 cells after 96 hrs by microscopic analysis; conditions: Tulahuen C2C4, L6, 96 h
L6 = assay: Cytotoxicity against rat L6 cells after 70 hrs by alamar blue assay; type: cell-based; conditions: L6, 70 h
How it was run: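 Cytotoxicity on the rat skeletal myoblast L-6 strain, with podophyllotoxin as reference drug.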

Leishmania donovani = assay: Antimicrobial activity against amastigote form of Leishmania donovani MHOM/ET/67/L82 after 70 hrs by alamar blue assay; type: functional, organism-based; conditions: MHOM/ET/67/L82, 70 h
How it was run: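 Leishmania donovani MHOM-ET-67/L82 axenic amastigotes, with miltefosine as reference drug.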

Plasmodium falciparum = assay: Antimicrobial activity against erythrocytic stage of Plasmodium falciparum NF54 infected in human washed RBC assessed as [3H]-hypoxanthine incorporation incubated for 48 hrs prior to [3H]-hypoxanthine addition measured after 24 hrs by liquid scintillation counting analysis; type: functional, organism-based
Liver microsome = assay: Intrinsic clearance in human liver microsomes at 1 uM after 60 mins by LC-MS analysis; type: ADME; conditions: 1 h
How it was run: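 In vitro intrinsic clearance was measured in human liver microsomes and expressed per mg protein. A hepatic extraction ratio (E_H) was predicted from the in vitro data.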

IC50 [2] [nM]	Structure (SMILES)	inhibition at 10 µM [1] [%]	selectivity ratio [3]	other results
	Cc1ccccc1C(=O)Nc1ccon1	< 10		
	Cc1ccccc1C(=O)Nc1cccc(O)n1	< 10		
	CCCCN(C(=O)c1ccccc1C)c1ccccn1	11		
2740	CCc1ccccc1C(=O)Nc1ccccn1		30	
9070	O=C(Nc1ccccn1)c1ccccc1		9.2	
	O=C(Nc1ccccn1)c1ccccc1OC(F)(F)F	13		
	Cc1ccccc1C(=O)Nc1ccc(C#N)cn1	< 10		fraction unbound [4]: 0.025; logD [5]: 3.9; solubility kinetic [6]: 6.3 µg/mL (≈ 26.6 µM); solubility kinetic [7]: 6.3 µg/mL (≈ 26.6 µM)
900	Cc1ccnc(NC(=O)c2ccc(F)c(F)c2C)c1		93	IC50 [8]: 640 nM; IC50 (Trypanosoma cruzi): 147 µM; IC50 (L6): 223 µM; IC50 (Leishmania donovani): > 113 µM; IC50 (Plasmodium falciparum): 72 µM
2000	Cc1ccccc1C(=O)Nc1cc(-c2ccccc2)ccn1		31	IC50 [8]: 970 nM; IC50 (Trypanosoma cruzi): 66 µM; IC50 (L6): 70 µM; IC50 (Leishmania donovani): > 124 µM; IC50 (Plasmodium falciparum): 91 µM
2300	COc1ccc(NC(=O)c2cccc(F)c2C)nc1		4	
	O=C(Nc1ccc2ccccc2n1)c1ccccc1-c1ccccc1	53		
	Cc1ccc(NC(=O)c2cc(S(=O)(=O)NC(C)(C)C)ccc2C)nc1	12		
3800	COc1ccc(NC(=O)c2ccccc2C)nc1		> 22	fraction unbound [4]: 0.399; CLint (Liver microsome): 23 µL/min/mg; logD [5]: 2.5; solubility kinetic [6]: 12.5 µg/mL (≈ 51.6 µM); solubility kinetic [7]: > 100 µg/mL
	COc1cccnc1NC(=O)c1ccccc1C	< 10		
4600	Cc1ccccc1C(=O)Nc1cccc(N)n1		> 19	
	Cc1ccccc1C(=O)Nc1ccc(Br)c(C)n1	< 10		
	O=C(Nc1ccccn1)c1ccccc1I	38		
	Cc1ccccc1C(=O)Nc1nc[nH]n1	< 10		
2600	COc1ccc(NC(=O)c2ccc(F)cc2C)nc1		32	
890	Cc1c(F)cccc1C(=O)Nc1ccccn1		94	fraction unbound [4]: 0.321; IC50 [8]: 610 nM; CLint (Liver microsome): 58 µL/min/mg; logD [5]: 2.6; IC50 (Trypanosoma cruzi): 198 µM; IC50 (L6): 310 µM; IC50 (Leishmania donovani): > 131 µM; solubility kinetic [6]: 25 µg/mL (≈ 109 µM); IC50 (Plasmodium falciparum): 103 µM; solubility kinetic [7]: 50 µg/mL (≈ 217 µM)
	Cc1ccccc1C(=O)Nc1ncccc1C	34		
	O=C(Nc1ccccn1)c1ccccc1Cl	44		

IC50 [2] [nM]	Structure (SMILES)	inhibition at 10 µM [1] [%]	selectivity ratio [3]	other results
830	Cc1ccnc(NC(=O)c2cccc(F)c2C)c1		100	fraction unbound [4]: 0.276; CLint (Liver microsome): 237 µL/min/mg; logD [5]: 3.5; solubility kinetic [6]: 25 µg/mL (≈ 102 µM); solubility kinetic [7]: > 100 µg/mL
	Cc1ccccc1C(=O)Nc1ccc(Br)cn1	< 10		
	O=C(Nc1ccccn1)c1ccccc1-c1ccccc1	< 10		
1900	Cc1cc(F)ccc1C(=O)Nc1ccccn1		44	
	CCN(CC)CCCC(C)Nc1ccnc2cc(Cl)ccc12 (stereo not given) [CHLOROQUINE]			EC50 (Plasmodium falciparum): 0.11 µg/mL (≈ 0.344 µM)
	Cc1ccccc1C(=O)Nc1cccc(OCC(C)C)n1	< 10		
3030	Cc1ccccc1C(=O)Nc1ccccn1	80	27.5	IC50 [8]: 2100 nM; IC50 (Trypanosoma cruzi): 152 µM; IC50 (L6): 156 µM; IC50 (Leishmania donovani): 48 µM; IC50 (Plasmodium falciparum): 36 µM
100	Cc1c(F)cccc1C(=O)Nc1cc(F)ccn1		851	
	Cc1ccccc1C(=O)Nc1ccccc1C#N	< 10		
1100	Cc1ccccc1C(=O)Nc1cc(C#CCC(C)C)ccn1		> 53	
	O=C(Nc1ccccn1)c1ccccc1F	35		
	Cc1ccccc1C(=O)Nc1cnccn1	35		
	CCC/C=C/c1ccc(NC(=O)c2ccccc2C)nc1	19		
	Cc1cc(NC(=O)c2ccccc2C)no1	< 10		
	Cc1ccccc1C(=O)Nc1ccccc1	< 10		
	Cc1ccccc1C(=O)N(C)c1ccccn1	18		
	Cc1ccccc1C(=O)Nc1cccc(Br)n1	< 10		
	Cc1ncccc1C(=O)Nc1ccccn1	21		
	Cc1ccccc1C(=O)Nc1ncns1	< 10		
190	Cc1c(C(=O)Nc2cc(F)ccn2)ccc(F)c1F		450	
	Cc1cccc(NC(=O)c2ccccc2C)n1	< 10		
1800	Cc1ccccc1C(=O)Nc1cc(Br)ccn1		> 41	

From ChEMBL document CHEMBL3352586, “Pyridyl benzamides as a novel class of potent inhibitors for the kinetoplastid Trypanosoma brucei” (J Med Chem, 2014)
